Values belong to the molecule of their own block, whether it stands above or below them. No end group written: not given here.
What was measured:
[1] = target: T1, GRK2 (rhodopsin substrate) (Bos taurus, UniProt P21146); assay: Inhibition of GRK2 phosphorylation of Rho* by GRK peptides; assay type: biochemical; details: 1-15 µM rhodopsin, 60 µM peptide; 3 independent experiments
T1 sequence (P21146 1-689): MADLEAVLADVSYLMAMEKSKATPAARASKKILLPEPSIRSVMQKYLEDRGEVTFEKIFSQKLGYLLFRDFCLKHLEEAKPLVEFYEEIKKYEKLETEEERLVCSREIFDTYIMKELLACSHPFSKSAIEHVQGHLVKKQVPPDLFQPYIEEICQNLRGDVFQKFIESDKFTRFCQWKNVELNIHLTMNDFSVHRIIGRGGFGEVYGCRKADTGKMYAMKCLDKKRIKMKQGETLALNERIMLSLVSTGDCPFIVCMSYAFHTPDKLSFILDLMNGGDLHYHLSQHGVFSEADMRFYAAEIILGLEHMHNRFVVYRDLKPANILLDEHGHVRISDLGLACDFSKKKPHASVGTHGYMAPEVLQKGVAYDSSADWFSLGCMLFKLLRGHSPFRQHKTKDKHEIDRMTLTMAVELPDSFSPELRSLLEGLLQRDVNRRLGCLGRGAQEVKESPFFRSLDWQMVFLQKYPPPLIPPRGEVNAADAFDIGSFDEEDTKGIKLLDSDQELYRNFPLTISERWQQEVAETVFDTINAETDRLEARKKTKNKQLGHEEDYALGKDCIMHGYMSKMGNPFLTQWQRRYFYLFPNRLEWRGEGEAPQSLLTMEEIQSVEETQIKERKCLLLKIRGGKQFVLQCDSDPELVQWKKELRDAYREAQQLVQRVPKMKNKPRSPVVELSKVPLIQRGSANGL
How it was run: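 Sf9-expressed, purified GRK2 (20 nM) phosphorylated 1–15 µM light-activated rhodopsin with or without 60 µM test peptide. Products were resolved by SDS-PAGE and autoradiographed, then bands were excised and scintillation-counted. Values are mean ± SD from three experiments.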

GRK2 (β2AR substrate) = target: T2, GRK2 (β2AR substrate) (Bos taurus, UniProt P21146); assay: Inhibition of GRK2 phosphorylation of β2AR by GRK peptides; assay type: biochemical
T2 sequence (P21146 1-689): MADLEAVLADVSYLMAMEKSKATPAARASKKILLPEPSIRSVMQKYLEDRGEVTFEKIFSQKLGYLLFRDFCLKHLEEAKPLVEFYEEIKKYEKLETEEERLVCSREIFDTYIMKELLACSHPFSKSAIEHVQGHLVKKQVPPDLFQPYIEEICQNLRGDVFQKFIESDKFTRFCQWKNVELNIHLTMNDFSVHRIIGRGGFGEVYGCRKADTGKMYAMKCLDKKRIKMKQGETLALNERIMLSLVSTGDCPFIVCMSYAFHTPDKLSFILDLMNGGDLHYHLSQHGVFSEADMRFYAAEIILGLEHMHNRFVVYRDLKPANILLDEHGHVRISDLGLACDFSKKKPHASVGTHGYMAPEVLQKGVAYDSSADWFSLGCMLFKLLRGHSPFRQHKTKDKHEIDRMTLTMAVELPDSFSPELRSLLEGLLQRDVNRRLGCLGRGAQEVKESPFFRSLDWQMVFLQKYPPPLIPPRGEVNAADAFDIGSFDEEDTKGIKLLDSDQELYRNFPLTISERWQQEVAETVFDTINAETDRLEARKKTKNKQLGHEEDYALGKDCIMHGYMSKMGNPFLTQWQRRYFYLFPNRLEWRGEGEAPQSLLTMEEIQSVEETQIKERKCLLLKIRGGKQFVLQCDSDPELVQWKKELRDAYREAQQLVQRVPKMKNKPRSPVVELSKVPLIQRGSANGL

[2] = target: T1, GRK2 (rhodopsin substrate); details: cited from earlier work
[3] = Circular dichroism of GRK2 peptides; assay type: physicochemical; details: 16 µM peptide in PBS pH 7.0, 4°C
How it was run: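 Far-UV CD spectra recorded at 4°C over 200–280 nm in a 1.0 cm pathlength cuvette (1 nm/min, 4 s response, 1 nm bandwidth). Test peptide was diluted to 16 µM in PBS pH 7.0 with varying trifluoroethanol. Observed ellipticity was converted to molar ellipticity using mean residue weight, path length and concentration. Relative helix content was deduced from these spectra.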

[4] = tested on: β2-adrenergic receptor (β2AR); assay: Phosphorylation of purified β2AR by purified GRK2 mutants; assay type: biochemical, human; details: 50 nM β2AR in mixed micelles, 20 nM GRK2, 10 µM isoproterenol, 0.2 mM ATP, 30°C; 3 experiments
rhodopsin (Rho*) = assay: Phosphorylation of light-activated rhodopsin; assay type: biochemical; details: COS-1 lysates, 2-20 min, 30°C; autoradiography (Fig. 1B)
GPCR = details: cited from earlier work

B1: D3K: GRK2 amino terminal point mutant, Asp-3 to lysine (protein)
chain: MAKLEAVLADVSYLMAMEKSKATPAARASKKILLPEPSIRSVMQKYLEDRGEVTFEKIFSQKLGYLLFRDFCLKHLEEAKPLVEFYEEIKKYEKLETEEERLVCSREIFDTYIMKELLACSHPFSKSAIEHVQGHLVKKQVPPDLFQPYIEEICQNLRGDVFQKFIESDKFTRFCQWKNVELNIHLTMNDFSVHRIIGRGGFGEVYGCRKADTGKMYAMKCLDKKRIKMKQGETLALNERIMLSLVSTGDCPFIVCMSYAFHTPDKLSFILDLMNGGDLHYHLSQHGVFSEADMRFYAAEIILGLEHMHNRFVVYRDLKPANILLDEHGHVRISDLGLACDFSKKKPHASVGTHGYMAPEVLQKGVAYDSSADWFSLGCMLFKLLRGHSPFRQHKTKDKHEIDRMTLTMAVELPDSFSPELRSLLEGLLQRDVNRRLGCLGRGAQEVKESPFFRSLDWQMVFLQKYPPPLIPPRGEVNAADAFDIGSFDEEDTKGIKLLDSDQELYRNFPLTISERWQQEVAETVFDTINAETDRLEARKKTKNKQLGHEEDYALGKDCIMHGYMSKMGNPFLTQWQRRYFYLFPNRLEWRGEGEAPQSLLTMEEIQSVEETQIKERKCLLLKIRGGKQFVLQCDSDPELVQWKKELRDAYREAQQLVQRVPKMKNKPRSPVVELSKVPLIQRGSANGL
decrease in β2AR phosphorylation activity vs wild-type GRK2 [4]: ~ 60%
ability to phosphorylate Rho* (rhodopsin (Rho*)): completely defective in their ability to phosphorylate Rho*

B3: L4A: GRK2 amino terminal point mutant, Leu-4 to alanine (protein)
chain: MADAEAVLADVSYLMAMEKSKATPAARASKKILLPEPSIRSVMQKYLEDRGEVTFEKIFSQKLGYLLFRDFCLKHLEEAKPLVEFYEEIKKYEKLETEEERLVCSREIFDTYIMKELLACSHPFSKSAIEHVQGHLVKKQVPPDLFQPYIEEICQNLRGDVFQKFIESDKFTRFCQWKNVELNIHLTMNDFSVHRIIGRGGFGEVYGCRKADTGKMYAMKCLDKKRIKMKQGETLALNERIMLSLVSTGDCPFIVCMSYAFHTPDKLSFILDLMNGGDLHYHLSQHGVFSEADMRFYAAEIILGLEHMHNRFVVYRDLKPANILLDEHGHVRISDLGLACDFSKKKPHASVGTHGYMAPEVLQKGVAYDSSADWFSLGCMLFKLLRGHSPFRQHKTKDKHEIDRMTLTMAVELPDSFSPELRSLLEGLLQRDVNRRLGCLGRGAQEVKESPFFRSLDWQMVFLQKYPPPLIPPRGEVNAADAFDIGSFDEEDTKGIKLLDSDQELYRNFPLTISERWQQEVAETVFDTINAETDRLEARKKTKNKQLGHEEDYALGKDCIMHGYMSKMGNPFLTQWQRRYFYLFPNRLEWRGEGEAPQSLLTMEEIQSVEETQIKERKCLLLKIRGGKQFVLQCDSDPELVQWKKELRDAYREAQQLVQRVPKMKNKPRSPVVELSKVPLIQRGSANGL
decrease in β2AR phosphorylation activity vs wild-type GRK2 [4]: 90–95%

B4: V477D: mutation in the AGC kinase C-tail of GRK2, literature (protein, UniProt P25098 1-689, looked up, variant V477D)
Beta-adrenergic receptor …: MADLEAVLADVSYLMAMEKSKATPAARASKKILLPEPSIRSVMQKYLEDRGEVTFEKIFSQKLGYLLFRDFCLNHLEEARPLVEFYEEIKKYEKLETEEERVARSREIFDSYIMKELLACSHPFSKSATEHVQGHLGKKQVPPDLFQPYIEEICQNLRGDVFQKFIESDKFTRFCQWKNVELNIHLTMNDFSVHRIIGRGGFGEVYGCRKADTGKMYAMKCLDKKRIKMKQGETLALNERIMLSLVSTGDCPFIVCMSYAFHTPDKLSFILDLMNGGDLHYHLSQHGVFSEADMRFYAAEIILGLEHMHNRFVVYRDLKPANILLDEHGHVRISDLGLACDFSKKKPHASVGTHGYMAPEVLQKGVAYDSSADWFSLGCMLFKLLRGHSPFRQHKTKDKHEIDRMTLTMAVELPDSFSPELRSLLEGLLQRDVNRRLGCLGRGAQEVKESPFFRSLDWQMVFLQKYPPPLIPPRGEDNAADAFDIGSFDEEDTKGIKLLDSDQELYRNFPLTISERWQQEVAETVFDTINAETDRLEARKKAKNKQLGHEEDYALGKDCIMHGYMSKMGNPFLTQWQRRYFYLFPNRLEWRGEGEAPQSLLTMEEIQSVEETQIKERKCLLLKIRGGKQFILQCDSDPELVQWKKELRDAYREAQQLVQRVPKMKNKPRSPVVELSKVPLVQRGSANGL
receptor phosphorylation and receptor-mediated activation (GPCR; GRK2 AGC kinase C-tail mutation): defective in receptor phosphorylation and receptor-mediated activation
activity against non-receptor substrates (GPCR): reduced activity against non-receptor substrates

The next lines start with results.

Km change [1]: no change in the Km
IC50 (GRK2 (β2AR substrate)): ~50 µM
Molecule: MADLEAVLADVYSL [GRK2 peptide]

effect on GRK2-mediated β2AR phosphorylation (GRK2 (β2AR substrate); 200 µM peptide, 3 experiments (Fig. 4E)): no significant effect
Molecule: MELENIVANTLLK [GRK5 peptide, reference compound]
effect on GRK2-mediated phosphorylation of rhodopsin [2]: no effect

helix formation ([3]; in solution without TFE (0% TFE)): minimal helical formation in solution
helix formation ([3]; in the presence of TFE (25-50%)): no helix formation was observed
Molecule: MADLEAPLADVYSL [Pro peptide]

decrease in β2AR phosphorylation activity vs wild-type GRK2 [4]: 90–95%
B2: D10A: GRK2 amino terminal point mutant (protein)
chain: MADLEAVLAAVSYLMAMEKSKATPAARASKKILLPEPSIRSVMQKYLEDRGEVTFEKIFSQKLGYLLFRDFCLKHLEEAKPLVEFYEEIKKYEKLETEEERLVCSREIFDTYIMKELLACSHPFSKSAIEHVQGHLVKKQVPPDLFQPYIEEICQNLRGDVFQKFIESDKFTRFCQWKNVELNIHLTMNDFSVHRIIGRGGFGEVYGCRKADTGKMYAMKCLDKKRIKMKQGETLALNERIMLSLVSTGDCPFIVCMSYAFHTPDKLSFILDLMNGGDLHYHLSQHGVFSEADMRFYAAEIILGLEHMHNRFVVYRDLKPANILLDEHGHVRISDLGLACDFSKKKPHASVGTHGYMAPEVLQKGVAYDSSADWFSLGCMLFKLLRGHSPFRQHKTKDKHEIDRMTLTMAVELPDSFSPELRSLLEGLLQRDVNRRLGCLGRGAQEVKESPFFRSLDWQMVFLQKYPPPLIPPRGEVNAADAFDIGSFDEEDTKGIKLLDSDQELYRNFPLTISERWQQEVAETVFDTINAETDRLEARKKTKNKQLGHEEDYALGKDCIMHGYMSKMGNPFLTQWQRRYFYLFPNRLEWRGEGEAPQSLLTMEEIQSVEETQIKERKCLLLKIRGGKQFVLQCDSDPELVQWKKELRDAYREAQQLVQRVPKMKNKPRSPVVELSKVPLIQRGSANGL
ability to phosphorylate Rho* (rhodopsin (Rho*)): completely defective in their ability to phosphorylate Rho*
